Screens (PubChem)
M5 PAM = potentiates acetylcholine response at human M5 receptor; P08912; CHO-K1 hM5, Fluo-8 calcium, ACh EC20 PAM; 0% = ACh EC20, 100% = ACh EC100; 360,000 tested, 0.3% active; activation, % at 3 µM;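 active = activation above the run cutoff, the mean activation of all test compounds plus 3 SD, cut at about 18% in these data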
Target sequence (P08912 whole entry, looked up): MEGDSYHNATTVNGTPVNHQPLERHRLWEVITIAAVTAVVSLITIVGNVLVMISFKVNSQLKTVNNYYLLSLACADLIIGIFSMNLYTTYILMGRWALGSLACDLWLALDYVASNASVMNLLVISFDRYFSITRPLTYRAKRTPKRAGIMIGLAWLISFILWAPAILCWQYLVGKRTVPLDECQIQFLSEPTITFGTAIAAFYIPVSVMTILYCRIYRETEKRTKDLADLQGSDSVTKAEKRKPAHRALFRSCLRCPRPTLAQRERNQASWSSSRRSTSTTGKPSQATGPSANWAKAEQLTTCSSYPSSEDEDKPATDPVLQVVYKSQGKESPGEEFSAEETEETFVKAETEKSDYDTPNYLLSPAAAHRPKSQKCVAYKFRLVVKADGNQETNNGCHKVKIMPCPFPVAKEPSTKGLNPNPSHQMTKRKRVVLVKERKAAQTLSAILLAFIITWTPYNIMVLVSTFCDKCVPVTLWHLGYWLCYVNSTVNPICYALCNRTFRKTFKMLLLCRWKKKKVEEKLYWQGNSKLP
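System – CHO-K1 hM5 cells · Compound – 3 µM, single dose · Incubation – compound preincubation 140 s before EC20 acetylcholine addition · Technique – Fluo-8 calcium fluorescence · Measure – Max/basal fluorescence ratio as % of EC20–EC100 ACh window · Benchmarks – low control EC20 acetylcholine (0%), high control EC100 acetylcholine (100%) · Replication – singlicate, one well per test compound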
CHRM5 antagonist = CHRM5 antagonism in calcium assay | AID 624040 | inhibition, % at 3 µM | 360,000 tested, 0.59% active | CHO-hM5 cells, Fluo-8 calcium fluorescence, ACh EC80 | P08912;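 active = inhibition above a per-plate cutoff, the mean of that plate's test compounds plus 3 SD, cut at about 27% in these data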
M5 ag = agonists of human muscarinic M5 receptor (CHRM5) | 360,000 tested, 0.19% active | AID 624037 | activation, % at 3 µM | CHO-K1 hM5 cells, Fluo-8 calcium fluorescence; 0% DMSO wells, 100% maximal acetylcholine response;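 active = activation above the run's mean over test compounds plus 3 SD, cut at about 23% in these data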;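 also: signal is peak over basal fluorescence ratio across the kinetic read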
M4 PAM = CHRM4 positive allosteric modulation | P08173 | CHO-K1 hM4/Gqi5, Fluo-8 calcium fluorescence, ACh EC20; 0% = ACh EC20, 100% = maximal ACh | activation, % at 3 µM | 360,000 tested, 0.4% active;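 active = activation above its plate's cutoff, the mean activation of sample wells plus 3 SD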
M4 antag = blocks acetylcholine activation of human M4 receptor; P08173; CHO-hM4 cells, ACh EC80, Fluo-8 calcium fluorescence; inhibition, % at 3 µM; 360,000 tested, 0.73% active;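 active = inhibition above its plate's cutoff, the mean inhibition of sample wells plus 3 SD, cut at about 27% in these data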
M4 ag = CHRM4 agonism in calcium assay; CHO-K1 hM4/Gqi5, Fluo-8 calcium fluorescence; vehicle 0%, full acetylcholine response 100%; activation, % at 3 µM; 360,000 tested, 0.14% active;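 active = activation above the run mean over all test wells plus 3 SD, cut at about 32% in these data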;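 also: peak over basal fluorescence ratio per well then scaled between controls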
Of the large screens only hits and unclear results are named; the others gave an inactive call. Sampled rows, rich in hits. Any-hit rate of the full collection: about 1.8%.

O=C(Nc1cc(S(=O)(=O)N2CCCCC2)ccc1O)c1ccccc1NS(=O)(=O)c1ccc(F)cc1	none
Cc1ccc(N(CC(=O)NC2CC3CCC2C3)S(C)(=O)=O)cc1C (stereo not given)	M4 PAM 27
CC1(c2ccccc2Cl)NC(=O)N(CC(=O)N2c3ccccc3NC(=O)C2(C)C)C1=O (stereo not given)	none
Cc1cccc(CNC(=O)c2sc(=O)n(Cc3ccc(S(C)(=O)=O)cc3)c2C)c1	none
COC(=O)c1ccc(/C=C(\C#N)c2nc3ccccc3s2)cc1	none
Cc1sc2ncnc(N3CCC(C(=O)Nc4ccc(Cl)c(Cl)c4)CC3)c2c1C	M4 PAM 23
Cc1ccccc1C(=O)NNC(=S)NC(=O)c1cccs1	M4 ag 39
CSc1ccc(NC(=O)N2CCC(C(=O)c3ccc(F)cc3)CC2)cc1	none
CC[C@H](C)[C@H]1CNC(=O)C(=O)N1CC1CCN(CCc2ccccc2)CC1	none
Cc1cc(C(=O)CCC(=O)N(C)CC(=O)Nc2ccc(OC(F)(F)F)cc2)c(C)s1	none
COC(=O)CSc1nnc(CNC(=O)c2cc(OC)cc(OC)c2)n1-c1ccc(F)cc1	none
CNC(=S)N/N=C(\C)c1ccc(C)c(C)c1	M4 antag 27
CCC(=O)Nc1ccc(NC(=S)NC(=O)/C=C/c2ccco2)cc1	none
CC(=O)Nc1ccc(OC(=O)N2CCCC2)cc1	none
O=C(O)c1c[nH]c2nccnc12	none
Cc1sc2ncn(CC(=O)N3CCC(C(N)=O)CC3)c(=O)c2c1S(=O)(=O)N1CC(C)CC(C)C1 (stereo not given)	M4 PAM 15
O=P(c1ccccc1)(c1ccccc1)c1ccccc1C(Br)Br	none
Nc1[nH]c(C(=O)c2ccccc2)c(-c2ccccc2Br)c1C(=O)c1ccccc1	none
COc1cc(/C=N/NC(=O)CNC(=O)c2ccco2)ccc1O	CHRM5 antagonist 27
CCc1cccc(NS(=O)(=O)c2c(C)nc3sc(CC)nn3c2=O)c1	CHRM5 antagonist 30.1, M4 antag 29.4
O=C(COC(=O)CN1C(=O)C2CCCCC2C1=O)NNC(=O)c1ccc(Cl)cc1 (stereo not given)	none
O=C(c1ccccc1)c1ccc2nc(-c3ccc(NC(=O)c4ccccc4Br)cc3)[nH]c2c1	M4 antag 28
CN(C)c1ccc(/C=C/c2cccc[n+]2[O-])cc1	none
O=C(Nc1ccc(Cl)c(Cl)c1)Nc1ccccc1O	CHRM5 antagonist 42
COc1ccccc1C(=O)COC(=O)c1cccs1	none
CCOC(=O)c1ccc(CNCc2ccccc2)cc1	M4 antag 40
CC(C)Cn1c(-c2csc3c2CCCC3)n[nH]c1=S	M4 antag 29.9
O=C(Cc1ccc(NC(=O)C2CCCN(C(=O)c3ccccc3)C2)cc1)Nc1ccc(C(=O)N2CCOCC2)cc1 (stereo not given)	none
O=C(c1ccc2c(c1)OCO2)C1CCCN(Cc2ccccc2OC(F)F)C1 (stereo not given)	M4 antag 40
CC(C)N(CC#CCC(O)(c1ccccc1)c1ccccc1)CCO	none
CN(Cc1nccn1C)C(=O)c1ccc(OC2CCN(CCc3ccccc3)CC2)cc1	CHRM5 antagonist 28
O=S1(=O)CCOC(CO)CN1Cc1ccc(Cl)c(Cl)c1 (stereo not given)	none
O=C(NCc1cccs1)c1ccc(N2CCCC2=O)cc1	M5 PAM 22
C[C@@H]1CN([C@@H](C)CO)S(=O)(=O)c2ccc(Br)cc2O[C@@H]1CN(C)S(=O)(=O)c1cn(C)cn1	none
CCOc1cc2c3c(c1)C(C)=CC(C)(C)N3C(=O)C2=O	M5 ag 56
Nc1nc(Nc2ccccc2)nc(NCc2ccccc2)c1[N+](=O)[O-]	none
CCCc1cc(=O)oc2cc(C)cc(OC(C)C(=O)NCCCn3ccnc3)c12 (stereo not given)	none
O=c1[nH]cnc2c1C(c1ccccc1[N+](=O)[O-])c1c(nc[nH]c1=O)O2	M5 PAM 21
CCOC(=O)C1(Cc2ccc(OC)cc2)CCN(C(=O)CN2CCCCC2=O)CC1	CHRM5 antagonist 28.4
CC1Sc2ccc(S(=O)(=O)N3CCC(C(=O)Nc4ccc(Cl)cc4)CC3)cc2NC1=O (stereo not given)	CHRM5 antagonist 33, M4 antag 30
CCn1c(=O)n(CC)c2cc(N3CCCC3)c(NC(=O)c3cc(Cl)ccc3OC)cc21	none
CC1CCN(CCCNC(=O)C2CC(=O)N(CCc3ccccc3)C2)CC1 (stereo not given)	none
CC(C)C(O)(C#CCN1CCCCC1)c1ccccc1 (stereo not given)	CHRM5 antagonist 98, M4 antag 98
O=C1c2cccc3cccc(c23)C(=O)N1CC1CCN(CC(O)COc2ccc3ccccc3c2)CC1 (stereo not given)	M4 antag 101.5
CCCN1C(=O)S/C(=C/c2ccc(N3CCOCC3)o2)C1=O	M4 antag 31
O=C(CCSc1ccccn1)c1ccccc1	CHRM5 antagonist 28
COC(=O)C(Cc1ccc(OC(=O)c2ccc(Cl)cc2)cc1)N1Cc2ccccc2C1=O (stereo not given)	CHRM5 antagonist 30, M4 antag 28
COc1ccc(NC(=O)C2CCC(C)(C(=O)O)C2(C)C)cc1 (stereo not given)	M4 antag 28
CCCCCCC1CC(=CN(C)C)C(=O)O1 (stereo not given)	none
COc1cc2cc(C(c3nnnn3C3CCCCC3)N(C)C3CCCCC3)c(=O)[nH]c2cc1OC (stereo not given)	M4 antag 29.6
CCOc1ccc(NC(=O)CSc2nc3ccccc3nc2N2CCOCC2)cc1	none
Cc1ccc(C)c(C(=O)CSc2n[nH]c(C(C)C)n2)c1	M5 PAM 34
CC(=O)OCCN(C)c1cc(SC(C)C)c2nonc2c1[N+](=O)[O-]	none
CCOC(=O)C1CCN(C(=O)c2ccc(C)o2)CC1	M4 antag 100
O=C(CC[C@H]1O[C@@H](n2ccc(=O)[nH]c2=O)[C@H](O)[C@@H]1O)NCc1cccc2ccccc12	M4 PAM 21
CN(C)CCNc1nc2sc3c(c2c(=O)n1CCc1ccccc1)CCCCC3	M4 antag 31
CCc1nnc(NC(=O)c2ccc(S(=O)(=O)N(C)Cc3ccccc3)cc2)o1	M4 PAM 16
O=C(NCc1ccco1)c1nnc(Cc2ccc(Cl)cc2)o1	M4 antag 39
O=C(CCl)N1c2ccccc2Oc2ccc3ccccc3c21	M5 ag 37.5, M4 antag 31.9, M4 ag 47.5
Nc1cc(=O)[nH]c(SCC(=O)N2N=C(c3ccc4ccccc4c3)CC2c2ccccc2)n1 (stereo not given)	M4 antag 36
O=C1C=CC(=O)N1c1cccc(-c2ccccc2)c1	M4 antag 42
CCN(CC)CCCN(C(=O)c1cccc(C)c1)c1nc(-c2ccc(OC)cc2)cs1	M4 PAM 65.0, M4 antag 35.3
